We go through five molecules from PMC6088348 (ACS Medicinal Chemistry Letters, 2018).

Series [1] relates to tryptase activity in HMC1 cell lysates. Kind of series: Inhibition of cellular tryptase activity assessed in HMC1 cell lysates. The class given is cell-based, human. As to conditions: read-out: IC50 in HMC1 cellular lysates; lysates of inhibitor-treated HMC1 cells. A digest of the protocol: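 Tryptase activity measured in lysates of cultured HMC1 human mast cells. IC50 with SEM from nonlinear regression, Hill slope unconstrained.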

The nature of series [2]: Stability of the linker moiety in aqueous buffers and plasma. The class given is physicochemical. As to conditions: relative to the initial α-hydroxyacetonyl ether.

Turning to `NCc1cccc(C2CCN(C(=O)c3cccc(OCC(O)C4(O)CCC4)c3)CC2)c1` (stereo not shown) [Compound 1b], in series [1], the IC50 – broadly, the midpoint of a concentration-inhibition curve – worked out at 8400 nM.

With `NCc1cccc(C2CCN(C(=O)c3cccc(OCC(=O)C4(O)CCC4)c3)CC2)c1` [Compound 1a], the IC50 in series [1] stood at 454 nM. Also, the “stability under aqueous conditions” value in series [2] is given as “improved stability”.

As to `CC(C)(O)C(=O)C(=O)Nc1cccc(C(=O)N2CCC(c3cccc(CN)c3)CC2)c1` [Compound 3a], the half-inhibitory concentration (IC50) in series [1] is 113 nM.

Take `NCc1cccc(C2CCN(C(=O)c3cccc(NC(=O)C(=O)C4(O)CCC4)c3)CC2)c1` [Compound 2a]: in series [1], the IC50 worked out at 314 nM. In addition, in series [2], the “stability under aqueous conditions” value is “improved stability”.

Regarding `CC(C)(O)C(O)C(=O)Nc1cccc(C(=O)N2CCC(c3cccc(CN)c3)CC2)c1` (stereo not shown) [Compound 3b], the 50% inhibitory concentration (IC50) in series [1] is 13300 nM.
